Results of several laboratories.
Each line is one published result; the experiments were not run side by side.
Cell line: HepG2
Effect on: cell growth or viability

SMILES | method | concentration | time | quantity | result
CCOC(=O)c1ccc(-n2c(C)cc(/C=C/c3ccc(OC)cc3)c(C#N)c2=O)cc1 | MTT | 3.125 µM | 24 h | viability | 100%
COc1ccc(NC(=O)c2c(Nc3ccccc3)sc(C(=O)NN=Cc3ccc(Cl)cc3)c2NC(C)=O)cc1 | SRB | 1 µM | 48 h | viability | 84.3%
Cc1ccc2nc(-c3ccc(Cl)c(Cl)c3)n(Cc3ccccc3)c2c1 | MTT |  |  | IC50 | > 100 µM
COc1ccc(NCC(=O)Nc2c(C#N)sc(Nc3ccccc3)c2C(=O)Nc2ccc(OC)cc2)cc1 | SRB | 10 nM | 48 h | viability | 91.1%
CCN(CC)C/C=N/NC(=O)Nc1cc2c(Nc3ccc(F)c(Cl)c3)ncnc2cc1OC | MTT |  | 72 h | IC50 | 2.15 µM
COc1ccc(NC(=O)c2c(Nc3ccccc3)sc(C(=O)NN=Cc3cc(OC)c(OC)c(OC)c3)c2NC(C)=O)cc1 | SRB | 0.1 µM | 48 h | viability | 76.5%
Fc1ccc(-c2nc3ccccc3n2Cc2ccccc2)cc1 | MTT |  |  | IC50 | 45.9 µM
Cc1cc(Nc2ccc(C(=O)N/N=C/c3ccc(C)s3)cc2)c2cccc(O)c2n1 | MTT | 20 µM |  | inhibition | 46.3%
COc1ccc(NC(=O)c2c(Nc3ccccc3)sc(C#N)c2NC(=O)CNc2ccccc2Cl)cc1 | SRB | 0.1 µM | 48 h | viability | 95.7%
O=C(CN1C(=O)/C(=C/c2ccncc2)SC1=S)Nc1ccccc1 | MTT | 10 µM |  | inhibition | 11.8%
CC(=O)Nc1cccc(-n2c(=O)n(C3CC3)c(=O)c3c(Nc4ccc(I)cc4F)n(C)c(=O)c(C)c32)c1 | resazurin | 0.1 µM | 72 h | viability | 40.7%
CCOC(=O)c1ccc(-n2c(C)cc(/C=C/c3ccc(OCC)cc3)c(C#N)c2=O)cc1 | MTT | 3.125 µM | 24 h | viability | 100%
COc1ccc(NC(=O)c2c(Nc3ccccc3)sc(C(=O)NN=Cc3ccc(OC)c(O)c3)c2NC(C)=O)cc1 | SRB | 10 µM | 48 h | viability | 31.6%
CCn1cc(-c2nc(C)no2)c(=O)c2cc(F)c(N3CCCCC3)cc21 | ATP luminescence |  | 48 h | EC50 | > 40 µM
CCOC(=O)c1ccc(-n2c(-c3ccc(C)cc3)cc(-c3ccc(O)cc3)c(C#N)c2=O)cc1 | MTT | 12.5 µM | 24 h | viability | 50.4%
CCOc1ccc(-c2nc3ccc(C)cc3[nH]2)cc1 | MTT |  | 48 h | IC50 | 27.4 µM
COc1ccc(-c2cc(-c3ccc4oc(=O)cc(C)c4c3O)nc(N)n2)cc1 | MTT | 2 µg/mL | 72 h | inhibition | 0%
COc1ccc(C=NNC(=O)c2sc(Nc3ccccc3)c(C(=O)Nc3ccc(OC)cc3)c2NC(C)=O)cc1 | SRB | 1 nM | 48 h | viability | 102%
CCn1cc(-c2nc(C)no2)c(=O)c2cc(F)c(N3CCC(C)(C)CC3)cc21 | ATP luminescence |  | 48 h | EC50 | > 40 µM
O=C(CN1C(=O)/C(=C/c2ccccc2)SC1=S)Nc1ccccc1 | MTT | 10 µM |  | inhibition | 31.3%
CSc1ccc(-c2nc3ccc(C)cc3n2Cc2ccccc2)cc1 | MTT |  |  | IC50 | 17.7 µM
COc1ccc(NC(=O)c2c(Nc3ccccc3)sc(C#N)c2NC(=O)CNc2ccc([N+](=O)[O-])cc2)cc1 | SRB | 0.1 µM | 48 h | viability | 75.2%
CCOC(=O)c1ccc(N2C(N)=C(C#N)C3(C(=O)Nc4ccccc43)C(C#N)=C2O)cc1 (stereo not drawn) | MTT | 50 µM | 24 h | viability | 17.9%
Cc1cc(=O)oc2ccc(-c3cc(-c4cccs4)nc(N)n3)c(O)c12 | MTT | 2 µg/mL | 72 h | inhibition | 0%
